pKi: −log10 of the molar value.
Tests used:
Cannabinoid receptor 1 = Cannabinoid receptor 1 (Homo sapiens, UniProt P21554); test: Displacement of [3H]CP-55940 from human CB1 receptor
Cannabinoid receptor 2 = Cannabinoid receptor 2 (Homo sapiens, UniProt P34972); test: Displacement of [3H]CP-55940 from human CB2 receptor
In short: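 HEK cells transfected with human recombinant CB2 used for competition binding against [3H]CP-55,940 (Kd 0.31 nM) at 0.084 nM with increasing test compound concentrations; Ki derived from IC50 via Cheng-Prusoff equation; means of at least three separate experiments run in duplicate.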

Chain of Cannabinoid receptor 2 (P34972 whole entry): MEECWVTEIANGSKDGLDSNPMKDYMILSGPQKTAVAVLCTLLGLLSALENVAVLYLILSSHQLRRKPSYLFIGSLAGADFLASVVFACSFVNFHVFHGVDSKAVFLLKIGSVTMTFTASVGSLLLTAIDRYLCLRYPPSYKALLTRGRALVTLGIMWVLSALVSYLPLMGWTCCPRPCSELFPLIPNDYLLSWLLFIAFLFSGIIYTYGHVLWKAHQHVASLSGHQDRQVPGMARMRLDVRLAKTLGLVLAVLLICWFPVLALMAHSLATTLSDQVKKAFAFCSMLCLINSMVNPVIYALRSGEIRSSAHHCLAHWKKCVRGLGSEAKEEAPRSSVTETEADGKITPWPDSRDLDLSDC
Chain of Cannabinoid receptor 1 (P21554 whole entry): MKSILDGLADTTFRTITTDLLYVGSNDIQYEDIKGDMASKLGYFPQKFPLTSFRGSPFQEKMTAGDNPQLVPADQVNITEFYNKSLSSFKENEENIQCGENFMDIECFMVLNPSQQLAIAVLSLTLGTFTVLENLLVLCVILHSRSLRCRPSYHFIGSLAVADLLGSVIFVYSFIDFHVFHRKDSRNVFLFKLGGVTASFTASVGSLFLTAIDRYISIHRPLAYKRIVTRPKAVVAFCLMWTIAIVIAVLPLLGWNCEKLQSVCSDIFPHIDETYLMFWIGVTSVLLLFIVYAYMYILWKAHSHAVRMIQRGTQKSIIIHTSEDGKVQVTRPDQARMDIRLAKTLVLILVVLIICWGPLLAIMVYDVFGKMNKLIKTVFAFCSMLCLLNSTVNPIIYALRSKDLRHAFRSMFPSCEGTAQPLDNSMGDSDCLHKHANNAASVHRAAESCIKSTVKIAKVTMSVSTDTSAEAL

SMILES | pKi (Cannabinoid receptor 1) | pKi (Cannabinoid receptor 2)
CCCCCOC(=O)c1cc(OC)c(-c2cc(C)cc(C)c2)c(OC)c1 | < 5.00 | < 5.00
COc1cc(C(=O)O)cc(O)c1-c1cc(C)cc(C)c1 | < 5.00 | < 5.00
CCCCCOC(=O)c1cc(O)c(-c2cc(C)cc(C)c2)c(OC)c1 | 5.85 | 6.57
COc1cc(C(=O)O)cc(OC)c1-c1cc(C)cc(C)c1 | < 5.00 | < 5.00
Cc1cc(C)cc(-c2c(O)cc(C(=O)O)cc2O)c1 | < 5.00 | < 5.00
CCCCOC(=O)c1cc(O)c(-c2cc(C)cc(C)c2)c(O)c1 | 5.59 | < 5.49
CCCCCOC(=O)c1cc(O)c(-c2ccccc2)c(O)c1 | < 5.00 | < 5.40
COC(=O)c1cc(O)c(-c2cc(C)cc(C)c2)c(OC)c1 | < 5.00 | < 5.19
CCCCCOC(=O)c1cc(O)c(-c2cc(C)cc(C)c2)c(O)c1 | 5.70 | < 5.96
COC(=O)c1cc(O)c(-c2cc(C)cc(C)c2)c(O)c1 | < 5.00 | < 5.35
